The list is not random: actives were taken first. Their share in the collection is about 9.2%.
Autophagy HCS: autophagy modulators in MEF cells, primary screen, imaging, high-content, MEF GFP-LC3. MEF GFP-LC3 puncta imaging; test concentration mostly 10 µM. calls only at 10 µM (by protocol). 190,000 compounds, 0.98% hits. AID 463193, 2010;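 active means percentage of spot-positive cells more than 3 SD above its plate mean, without a fluorescence outlier flag or 80% toxicity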;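 further: spot-positive cell cutoff set from DMSO-treated cells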
L major viab: Leishmania major promastigote growth inhibition, primary screen; 200,000 compounds, 9% hits; inhibition, % at 10 µM; Leishmania major promastigotes, resazurin fluorescence viability; in the data active means inhibition above about 50%;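 further: promastigotes grown with compound for 44 hours at 28 °C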
bCat KO growth: primary screen for growth suppressors in beta-catenin knockout HCT116 cells (colon tumor, human); HCT116 beta-catenin knockout viability, CellTiter-Glo, 60 h; active compounds read low; viability, % at 10 µM; 140,000 compounds, 1.5% hits; AID 818, 2007;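 active means viability at or under a set limit, the compound median less 4 SD, cut at about 6% in these data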;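 further: 0% = Hyamine 1622 control at 20 µM and 100% = untreated cell control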
HCT116 PTEN-null: growth suppression of PTEN-null HCT116, primary screen, cell-based, CellTiter-Glo | HCT116 PTEN-null viability, 60 h; active compounds read low | viability, % at 10 µM | 140,000 compounds, 1.2% hits | AID 827, 2007;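 active means viability at or below a set limit, 4 SD under the median of all tested compounds, cut at about 3.7% in these data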;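 further: PTEN knockout HCT116 line with beta catenin targeted HCT116 as companion control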
Dynein transport: inhibitors of GR-EGFP nuclear translocation, primary screen, dynein cargo transport inhibitor project, imaging, high-content, 3617.4 mouse cells | 220,000 compounds, 0.47% hits | z-score, hits read low | test concentration mostly 20 µM; stimulated with dexamethasone, 1 µM; active compounds read low;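 active means plate z-score of nuclear minus cytoplasmic receptor signal below a set negative limit, without overly bright fluorescence or cell loss, cut at about -3.5 in these data, passing the limit was not always enough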;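 further: z-score of nuclear minus cytoplasmic ring GR-EGFP intensity difference per well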
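Also added – dexamethasone, 1.0 µM final · Buffer or medium – tet-free, stripped-serum medium · Schedule – induction 48 h, compound 1 h, agonist 30 min · Detection – formaldehyde fixation, Hoechst nuclear stain, 10x automated fluorescence imaging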
Starred values were filed as active, the others as inactive; i = inactive; . = no result given; + = active, no number.

SMILES | Autophagy HCS | L major viab | bCat KO growth | HCT116 PTEN-null | Dynein transport
CC(=O)c1cc2c(cc1N/C(=N/S(=O)(=O)c1ccc(C)cc1)c1ccccc1)OCO2 | i | 59* | 91 | 92 | 0.58
O=C(C1=C[C@@H](c2ccc(Br)cc2)C[C@@H](OCCCCO)O1)N1CCN(Cc2ccc3c(c2)OCO3)CC1 | i | 43 | . | . | 1.8
O=C1NC(=NCc2ccccc2)S/C1=C/c1ccc(O)cc1 | i | 63* | 45 | 43 | -0.043
CCOC(=O)C1CCN(S(=O)(=O)c2cc(Cl)c(C)cc2OC)CC1 | i | 91* | 89 | 86 | -0.31
COc1ccccc1CNC(=O)CSc1nc2ccccc2c(=O)n1CCCN1CCOCC1 | i | 1 | . | . | -0.54
CC1C/C(=C/c2ccccn2)C(=O)/C(=C/c2ccccn2)C1 (stereo not drawn) | i | 100* | . | . | -5.8*
CCCN(CCC)CCCNC(=S)Nc1ccc2nc(N3CCN(CC)CC3)cc(C)c2c1 | i | 94* | . | . | 0.99
COC(=O)c1ccccc1NC(=S)NC(NC(=O)c1ccccc1[N+](=O)[O-])C(Cl)(Cl)Cl (stereo not drawn) | i | 96* | 102 | 96 | -0.083
CN(C)C(CNC(=O)c1cccc(OC(F)F)c1)c1ccco1 (stereo not drawn) | i | 59* | 92 | 89 | 0.31
O=[N+]([O-])c1ccc(N2CCOCC2)cn1 | i | -4 | . | . | -0.41
CCOC(=O)c1c(NC(=O)CN2CCN(C)CC2)sc(C(=O)Nc2ccccc2)c1C | i | 99* | . | . | 3.8
COc1ccc(-c2c(C(F)(F)F)oc3cc(OCC(=O)Nc4ccccc4C(F)(F)F)ccc3c2=O)cc1OC | i | 1 | 1.4* | 5 | -0.58
CCOc1ccc(C(=O)Nc2nc3ccccc3[nH]2)cc1OCC | i | 52* | . | . | -0.21
CC1CCN(CC(O)COc2ccc(F)cc2)CC1 (stereo not drawn) | i | 30 | 99 | 98 | -0.38
Cc1cc(CNC(=O)c2ccc3c(c2)OCO3)c2ccccc2n1 | i | 13 | . | . | 0.78
COc1cc(-c2[nH]ncc2CN2CCN(Cc3cccs3)CC2)cc(OC)c1OC | i | -2 | . | . | 0.12
Cc1ccc(N2C(=O)C(NC(=O)c3ccccc3)(C(F)(F)F)C3=C2CC(C)(C)CC3=O)cc1 (stereo not drawn) | i | 89* | 93 | 102 | 1.2
CC(C)CCN(C(=O)Cc1ccc(Cl)c(Cl)c1)c1c(N)n(Cc2ccccc2)c(=O)[nH]c1=O | i | -3 | . | . | -0.35
COc1cc(-c2cc(C(=O)Nc3ccccc3N3CCOCC3)c3ccccc3n2)cc(OC)c1OC | i | 61* | . | . | -0.38
COc1cc2c(cc1OC)CN(c1nc(CN3CCOCC3)nc3sc4c(c13)CCCC4)CC2 | i | 32 | 30 | 3.1* | -0.58
Cc1cc(C)c(NC(=O)/C(=C/c2ccccc2)c2ccccc2)c(C)c1 | i | 98* | 73 | 75 | 0.56
O=C(Cc1csc(Nc2nc(=S)[nH]c3ccccc23)n1)N1CCN(c2cccc(C(F)(F)F)c2)CC1 | + | 1 | . | . | 1.7
COc1cccc(C2=NOC(C(=O)Nc3cc(C)on3)C2)c1OC (stereo not drawn) | . | . | . | . | 1.5
Cc1ccn2c(NC3CCCCC3)c(C)nc2c1 | i | 1 | 74 | 73 | 0.11
CC1(C)NC(=O)N(CC(=O)Nc2nc(-c3ccc(F)cc3)cs2)C1=O | i | -17 | 92 | 102 | 0.079
SMILES | Autophagy HCS | L major viab | bCat KO growth | HCT116 PTEN-null | Dynein transport
O=C(CSc1nc2c(sc3ccccc32)c(=O)n1CCc1ccccc1)NCc1ccco1 | + | 1 | 73 | 54 | -0.055
CCN1/C(=C/C(C)=C/c2sc3ccccc3[n+]2CC)Sc2ccccc21 | i | 100* | . | . | 12
CCCN1Cc2cccc(C(=O)N3CCN(c4cc(Cl)ccc4C)CC3)c2C1=O | i | 97* | 54 | 65 | -0.61
Oc1ccc2ccccc2c1/C=N/c1nccs1 | i | -4 | 101 | 90 | -0.56
COc1ccc(-c2cc(C(=O)NCc3cccs3)no2)cc1 | . | . | . | . | -0.47
COC(=O)c1ccc(Nc2cc(C)nc3ccccc23)cc1 | . | . | . | . | -1.8
Cc1cc(C)nc(NC2=NC3CCCCC3N2)n1 (stereo not drawn) | i | 64* | 70 | 79 | 1.5
CC(=O)N(Cc1cccs1)Cc1cc2ccc(C)c(C)c2nc1Cl | i | -9 | . | . | -1.1
O=C(Cc1ccccc1)NCC(=O)OCC(=O)c1ccccc1Cl | i | 93* | . | . | -0.4
CCCc1[nH]nc2c1C(c1ccncc1)C(C#N)=C(N)O2 (stereo not drawn) | i | -4 | 90 | 90 | -0.76
O=C(COc1ccc(Br)cc1CNC1CCCC1)Nc1ccccc1 | i | 53* | . | . | -0.26
O=C(Nc1nc(COc2ccccc2)cs1)C12CC3CC(CC(C3)C1)C2 | i | 100* | 39 | 30 | -0.091
O=C(CSc1ccc(Cl)cc1)Nc1ccccc1N1CCN(C(=O)c2ccccc2)CC1 | i | 72* | 66 | 59 | -0.46
Cc1cccc(N2C(=O)C3C4C=CC(C5CC45)C3C2=O)n1 (stereo not drawn) | . | . | . | . | 1.4
CC(C)C(=O)NC(c1ccccc1)c1cc([N+](=O)[O-])c2cccnc2c1O (stereo not drawn) | i | -4 | 4.1* | 7 | -0.077
N#CC1=C(N)N(c2ccccc2)C2=C(C(=O)CCC2)C1c1cccs1 (stereo not drawn) | i | 73* | 92 | 85 | 2.9
CCN(CC)S(=O)(=O)c1ccc(Cl)c(C(=O)Nc2cc(C)nn2-c2ccccc2)c1 | i | 65* | 96 | 93 | 0.2
CC(C)CNC(=O)NC(=O)COC(=O)c1cccc(NS(=O)(=O)c2ccc(F)c(F)c2)c1 | i | 0 | 93 | 88 | 0.026
O=C(NNC(=O)c1cccc(O)c1)Nc1ccc([N+](=O)[O-])cc1 | i | -2 | . | . | -0.32
NCCOc1ccc(C23CC4CC(CC(C4)C2)C3)cc1 | i | 101* | . | . | -4.7
O=C(Nc1nc(-c2ccccc2)cs1)C1CCCCN1S(=O)(=O)c1ccc(Cl)cc1 (stereo not drawn) | i | 100* | 23 | 25 | 0.17
Cc1cc(OCC(O)CN2CCN(C)CC2)ccc1C(C)C (stereo not drawn) | i | 90* | 92 | 99 | -0.34
COc1cccc(/C=C/C(=O)NNC(=O)CCN2CCN(Cc3ccccc3)CC2)c1 | . | . | . | . | 2.7
CCN(CC(=O)Nc1ccc2c(c1)OCCO2)Cc1cc(=O)oc2c(C)c(C)ccc12 | i | 81* | 88 | 93 | -0.15
O=C(/C=C/c1ccc(Cl)cc1)NC(=S)NN1CCCCC1c1cccnc1 (stereo not drawn) | i | 91* | 90 | 91 | 1
COc1ccc(CCNC(N)=S)cc1OC | i | -9 | 95 | 89 | -0.65
